Measured values taken from ChEMBL document CHEMBL4152323, “N-(1,3,4-oxadiazol-2-yl)benzamide analogs, bacteriostatic agents against methicillin- and vancomycin-resistant bacteria” (Eur J Med Chem, 2018).
≈ marks a conversion by molar mass, not a printed value. Calls of active or inactive are those of the source. No cut-off for these calls is given here.

How the values were obtained:
Staphylococcus aureus [1] = assay: Bacteriostatic activity against methicillin-resistant Staphylococcus aureus ATCC 33592 after 20 hrs by broth microdilution method; assay type: functional; conditions: ATCC 33592, 20 h
Outline: (§1)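 Broth microdilution MIC over 128 to 1 μg/mL, run alongside methicillin, linezolid and vancomycin. MIC taken as the lowest concentration with no visible growth.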

Staphylococcus aureus [2] = assay: Antibacterial activity against Staphylococcus aureus assessed as growth inhibition at 16 ug/ml after 24 hrs; assay type: functional, organism-based
Outline: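 S. aureus grown in Mueller Hinton Broth to early exponential phase, then exposed to compound (16 μg/mL; DMSO stocks 10 mg/mL) or DMSO in duplicate, 37 °C for 24 h. OD600 read; percent normalized OD600 = (X − media blank)/(DMSO control − media blank) × 100.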

Enterococcus faecalis [3] = assay: Bacteriostatic activity against vancomycin-resistant Enterococcus faecalis ATCC 51575 after 20 hrs by broth microdilution method; assay type: functional; conditions: ATCC 51575, 20 h; outline: as §1
Enterococcus faecalis [4] = assay: Bacteriostatic activity against Enterococcus faecalis ATCC 29212 after 20 hrs by broth microdilution method; assay type: functional; conditions: ATCC 29212, 20 h; outline: as §1
Staphylococcus aureus [5] = assay: Bacteriostatic activity against Staphylococcus aureus ATCC 25923 after 20 hrs by broth microdilution method; assay type: functional; conditions: ATCC 25923, 20 h; outline: as §1
Listeria monocytogenes = assay: Bacteriostatic activity against Listeria monocytogenes ATCC 19115 after 20 hrs by broth microdilution method; assay type: functional; conditions: ATCC 19115, 20 h
Outline: (§2)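 MIC by broth microdilution across 128 to 1 μg/mL in 96-well plates, 37 °C for at least 20 h. MIC is the lowest concentration with no visible growth.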

Staphylococcus aureus [6] = assay: Antibacterial activity against methicillin-resistant Staphylococcus aureus USA300 in BALB/c mouse wound infection model assessed as reduction in bacterial burden in wound at 2% administered topically bid for 5 days relative to control; assay type: functional; set-up: scale not given: the % may be the effect or the level left
Outline: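 Female BALB/c mice, eight weeks old, n = 5 per group, injected intradermally with 40 μL of 1.32×10^9 CFU/mL MRSA USA300. Once an abscess or open wound formed, it was treated topically twice daily for five days with 2% agent in petroleum jelly, with vehicle as control. Wound tissue excised 12 h after the last dose, homogenized in PBS, diluted and plated on mannitol salt agar for 16 h or more at 37 °C. CFU reduction calculated against vehicle.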

Escherichia coli [7] = assay: Bacteriostatic activity against AcrAB-tolC deficient Escherichia coli JW5503-1 after 20 hrs by broth microdilution method; assay type: functional; conditions: JW5503-1, 20 h; outline: as §2
Escherichia coli [8] = assay: Bacteriostatic activity against Escherichia coli BW25113 after 20 hrs by broth microdilution method; assay type: functional; conditions: BW25113, 20 h; outline: as §2

| SMILES | MIC (Staphylococcus aureus [1]) | growth inhibition (GI) (Staphylococcus aureus [2]) | MIC (Enterococcus faecalis [3]) | MIC (Enterococcus faecalis [4]) | MIC (Staphylococcus aureus [5]) | MIC (Listeria monocytogenes) | Activity (Staphylococcus aureus [6]) | MIC (Escherichia coli [7]) | MIC (Escherichia coli [8]) |
| --- | --- | --- | --- | --- | --- | --- | --- | --- | --- |
| C#CCNS(=O)(=O)c1ccc(C(=O)Nc2nnc(-c3ccc(Cl)cc3)o2)cc1 | 32 mg/L (≈ 76.8 µM) | Active | 64 mg/L (≈ 154 µM) | 64 mg/L (≈ 154 µM) | 64 mg/L (≈ 154 µM) | 64 mg/L (≈ 154 µM) |  |  |  |
| CN(C)S(=O)(=O)c1ccc(C(=O)Nc2nnc(-c3ccc(Cl)cc3)o2)cc1 | 32 mg/L (≈ 78.7 µM) | Active | 64 mg/L (≈ 157 µM) | 64 mg/L (≈ 157 µM) | 64 mg/L (≈ 157 µM) | 64 mg/L (≈ 157 µM) |  |  |  |
| O=C(Nc1nnc(-c2ccco2)o1)c1ccc(S(=O)(=O)N2CCOCC2)cc1 |  | inactive |  |  |  |  |  |  |  |
| CCN(CC)S(=O)(=O)c1ccc(C(=O)Nc2nnc(-c3ccc(Cl)cc3)o2)cc1 | 16 mg/L (≈ 36.8 µM) | Active | 16 mg/L (≈ 36.8 µM) | 32 mg/L (≈ 73.6 µM) | 16 mg/L (≈ 36.8 µM) | 16 mg/L (≈ 36.8 µM) |  |  |  |
| CN(CC1CCCO1)S(=O)(=O)c1ccc(C(=O)Nc2nnc(-c3ccccc3)o2)cc1 (stereo not given) |  | Active |  |  |  |  |  |  |  |
| COc1ccc(-c2nnc(NC(=O)c3ccc(S(=O)(=O)N4C[C@H](C)C[C@H](C)C4)cc3)o2)cc1 (mixture of isomers) | 4 mg/L | Active | 4 mg/L | 4 mg/L | 4 mg/L | 4 mg/L |  |  |  |
| CCOC(=O)c1nnc(NC(=O)c2ccc(S(=O)(=O)N3C[C@H](C)C[C@H](C)C3)cc2)o1 |  | inactive |  |  |  |  |  |  |  |
| CC(=O)O[C@H]1C[C@@]2(C)[C@@H](C[C@@H](O)[C@H]3[C@@]4(C)CC[C@@H](O)[C@@H](C)[C@@H]4CC[C@@]32C)/C1=C(\CCC=C(C)C)C(=O)O [FUSIDIC ACID] |  |  |  |  |  |  | 77.91% |  |  |
| CC[C@H]1OC(=O)[C@H](C)[C@@H](O[C@H]2C[C@@](C)(OC)[C@@H](O)[C@H](C)O2)[C@H](C)[C@@H](O[C@@H]2O[C@H](C)C[C@H](N(C)C)[C@H]2O)[C@](C)(O)C[C@@H](C)C(=O)[C@H](C)[C@@H](O)[C@]1(C)O [ERYTHROMYCIN] |  |  |  |  |  |  |  | ≤ 1 mg/L | 32 mg/L (≈ 43.6 µM) |
| O=C(Nc1nnc(-c2ccc(Cl)cc2)o1)c1ccc(S(=O)(=O)NC2CC2)cc1 | 16 mg/L (≈ 38.2 µM) | Active | 16 mg/L (≈ 38.2 µM) | 32 mg/L (≈ 76.4 µM) | 16 mg/L (≈ 38.2 µM) | 16 mg/L (≈ 38.2 µM) |  |  |  |
| O=C(Nc1nnc(-c2cccs2)o1)c1ccccc1 |  | inactive |  |  |  |  |  |  |  |
| CC1CCCCN1S(=O)(=O)c1ccc(C(=O)Nc2nnc(-c3cccs3)o2)cc1 (stereo not given) | 8 mg/L (≈ 18.5 µM) | Active | 16 mg/L (≈ 37 µM) | 16 mg/L (≈ 37 µM) | 8 mg/L (≈ 18.5 µM) | 16 mg/L (≈ 37 µM) |  |  |  |
| C[C@@H]1C[C@H](C)CN(S(=O)(=O)c2ccc(C(=O)Nc3nnc(-c4ccc(F)cc4)o3)cc2)C1 (mixture of isomers) | 4 mg/L | Active | 4 mg/L | 4 mg/L | 4 mg/L | 4 mg/L |  |  |  |
| COc1cccc(-c2nnc(NC(=O)c3ccc(S(=O)(=O)N(C)CC4CCCO4)cc3)o2)c1 (stereo not given) | 32 mg/L (≈ 67.7 µM) | Active | 32 mg/L (≈ 67.7 µM) | 32 mg/L (≈ 67.7 µM) | 32 mg/L (≈ 67.7 µM) | 32 mg/L (≈ 67.7 µM) |  |  |  |
